A short description of test [1]: Inhibitory activity against Glycogen synthase kinase-3 beta, expressed as percent control. On the set-up: concentration or dose not given beside the values. In short, it runs like this:
(§1)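 Recombinant GSK-3α or β, preincubated with compound (0-4 mM), then given phospho-glycogen synthase peptide-2 substrate and [γ-³²P]-ATP plus unlabelled ATP. Buffer: 20 mM MOPS, 0.25 mM Mg acetate, 5 mM MgCl₂, 5 mM β-glycerophosphate, 1 mM EGTA, 0.25 mM Na₃VO₄, 0.25 mM DTT. Reaction ran 30 min at 30 °C, then was spotted on phosphocellulose, acid-washed and scintillation-counted. Background-subtracted counts were normalized to uninhibited activity.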

Test [2] has as its target Glycogen synthase kinase-3 alpha (Homo sapiens) (UniProt P49840). The test can be described thus: Inhibitory activity against Glycogen synthase kinase-3 alpha, expressed as percent control. On the set-up: concentration or dose not given beside the values. Summed up:
as §1

Test [3] can be described thus: Anti-convulsant activity in experimental animal model; +++ = more effective. Format: functional.
Test [4] can be described thus: Inhibitory activity (20 mM) against Glycogen synthase kinase-3 beta, expressed as percent control. On the set-up: scale not given: the % may be the effect or the level left.
The nature of test [5]: Anti-convulsant activity in experimental animal model; ++ = relative to valproate. Format: functional.
Test [6] is described as follows: Inhibitory activity (4 mM) against Glycogen synthase kinase-3 beta, expressed as percent control. On the set-up: scale not given: the % may be the effect or the level left. The settings on record: in the assay text read “(0.5 mM)” for “(4 mM)”. In short, it runs like this:
as §1

Test [7] deals with Glycogen synthase kinase-3 alpha (Homo sapiens) (UniProt P49840). Kind of test: Inhibitory activity (4 mM) against Glycogen synthase kinase-3 alpha, expressed as percent control. More on the design: scale not given: the % may be the effect or the level left. In short, it runs like this: as §1
The nature of test [8]: Inhibitory activity (0.5 mM) against Glycogen synthase kinase-3 beta, expressed as percent control. More on the design: scale not given: the % may be the effect or the level left. Summed up: as §1
Test [9] concerns the target Glycogen synthase kinase-3 alpha (Homo sapiens) (UniProt P49840). The test can be described thus: Inhibitory activity (0.5 mM) against Glycogen synthase kinase-3 alpha, expressed as percent control. On the set-up: scale not given: the % may be the effect or the level left. Summed up:
as §1

The nature of test [10]: Anti-convulsant activity in experimental animal model; + = less effective. Format: functional.

Activity calls are given as the source filed them. The calls are words filed in the database; no cut-off is given here.

14 compounds from ChEMBL document CHEMBL1138007, “Examining the correlations between GSK-3 inhibitory properties and anti-convulsant efficacy of valproate and valproate-related compounds” (Bioorg Med Chem Lett, 2004) can be followed below.

Glycogen synthase kinase-3 alpha (Homo sapiens), sequence (P49840 2-483 limits assumed): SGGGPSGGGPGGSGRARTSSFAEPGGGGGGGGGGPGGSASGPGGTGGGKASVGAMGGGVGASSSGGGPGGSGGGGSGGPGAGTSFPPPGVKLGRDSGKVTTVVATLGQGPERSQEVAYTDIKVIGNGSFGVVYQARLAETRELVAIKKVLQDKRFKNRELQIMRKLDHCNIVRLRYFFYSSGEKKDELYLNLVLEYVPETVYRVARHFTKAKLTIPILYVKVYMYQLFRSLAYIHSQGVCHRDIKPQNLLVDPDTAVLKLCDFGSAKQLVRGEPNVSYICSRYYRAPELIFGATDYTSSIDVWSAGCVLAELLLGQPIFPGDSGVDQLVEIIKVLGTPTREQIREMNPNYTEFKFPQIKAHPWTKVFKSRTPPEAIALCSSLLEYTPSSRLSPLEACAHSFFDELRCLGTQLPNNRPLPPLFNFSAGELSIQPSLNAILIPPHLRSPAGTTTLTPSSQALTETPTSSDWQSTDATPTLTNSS

In the case of `C=CCC(CCC)C(=O)OC` (stereo not given), the Control was determined as 123% in test [1] and 99.9% in test [2].

Consider `CC/C=C(\CCC)C(=O)OC`, for which the Control in test [1] worked out at 33.3%; in test [2] it was 61.3%.

In the case of `CCCC(CCC)C(=O)OC`, the Control in [1] is 81.8%; in test [2], 104%.

For the compound `CCCC(CCC)C(N)=O`, in test [3], the outcome was Active. The Control in test [1] worked out at 83.9%; in test [2], 96.6%.

As to `[Cl-].[Li+]`, the Control in [4] was 19.5%.

As for `CCCC(CCC)C(=O)O`, the Control turned out to be 35.5% in test [1] and 80.4% in test [2]. Moreover, the outcome in test [5] was Active.

On to `C=CCC(CCC)C(=O)O` (stereo not given), for which the result in test [3] was Active. Besides, the Control in [1] worked out at 57.7%; in test [2], 99.2%.

Take `CCC(CC)C(=O)O`: the Control in test [6] was determined as 56.1%; in [7], 0.5%; in test [8], 56.1%; in test [9] it was 88.3%. Further, the Activity entry in test [10] is “Weak activity”.

In the case of `CCCC(C)(CCC)C(=O)O`, in test [3], the outcome was Active. The Control was 24.8% in [1] and 67.4% in test [2].

Take `CCCC(CCC)C(=O)NO`: the outcome in test [3] was Active. The Control in test [1] amounted to 49.1%; in [2] it was 54.2%.

As for `C=CCC(CCC)C(=O)OC(C)C` (stereo not given), the Control worked out at 110% in test [1] and 87.9% in test [2].

`CCCC(C)(CCC)C(=O)OC`: the Control in test [1] stood at 122%; in [2], 99.7%.

Take `CC/C=C(\CCC)C(=O)O`: the Control in [1] was 91.3%; in test [2], 100%. Further, in test [5], the outcome was Active.

The compound `O=C1NC(=O)C(c2ccccc2[N+](=O)[O-])=C1Nc1ccc(O)c(Cl)c1` returned a Control in test [4] of 4.6%.
